Results as given in ChEMBL document CHEMBL1139465, “Synthesis, molecular modeling studies, and selective inhibitory activity against monoamine oxidase of 1-thiocarbamoyl-3,5-diaryl-4,5-dihydro-(1H)- pyrazole derivatives” (J Med Chem, 2005).

Experiments:
[1] = molecular target: T1, Amine oxidase [flavin-containing] B (Bos taurus, UniProt P56560); assay: Inhibition of bovine brain mitochondria MAOB
T1 sequence (P56560 whole entry): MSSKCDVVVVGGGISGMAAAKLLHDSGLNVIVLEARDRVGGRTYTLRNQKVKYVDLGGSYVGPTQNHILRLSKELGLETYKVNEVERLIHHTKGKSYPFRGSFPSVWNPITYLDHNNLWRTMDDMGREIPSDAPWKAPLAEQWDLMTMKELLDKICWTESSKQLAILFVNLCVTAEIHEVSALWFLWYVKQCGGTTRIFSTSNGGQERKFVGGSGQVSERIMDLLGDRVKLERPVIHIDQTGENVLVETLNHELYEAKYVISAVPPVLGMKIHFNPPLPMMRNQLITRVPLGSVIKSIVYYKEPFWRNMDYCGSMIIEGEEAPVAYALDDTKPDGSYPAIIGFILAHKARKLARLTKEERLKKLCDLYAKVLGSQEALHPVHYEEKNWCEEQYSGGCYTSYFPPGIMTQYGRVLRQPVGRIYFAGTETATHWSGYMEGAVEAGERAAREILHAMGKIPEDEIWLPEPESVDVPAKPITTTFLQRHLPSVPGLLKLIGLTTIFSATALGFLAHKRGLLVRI
How it was run: (§1)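 Beef brain mitochondria isolated per Basford, 6 mg/mL, in 0.25 M potassium phosphate pH 7.4. Preincubation 30 min at 38 °C with 0.5 µM L-deprenyl (MAO-A) or 0.05 µM clorgyline (MAO-B). Inhibitor in DMSO, […]. Kynuramine at four final levels, 5 µM–0.1 mM, 30 min at 38 °C. Perchloric acid stop, fluorimetric read. Ki from Dixon plots; ≥3 experiments in duplicate.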

[2] = molecular target: T2, Amine oxidase [flavin-containing] A (Bos taurus, UniProt P21398); assay: Inhibition of bovine brain mitochondria MAOA; how it was run: as §1
T2 sequence (P21398 whole entry): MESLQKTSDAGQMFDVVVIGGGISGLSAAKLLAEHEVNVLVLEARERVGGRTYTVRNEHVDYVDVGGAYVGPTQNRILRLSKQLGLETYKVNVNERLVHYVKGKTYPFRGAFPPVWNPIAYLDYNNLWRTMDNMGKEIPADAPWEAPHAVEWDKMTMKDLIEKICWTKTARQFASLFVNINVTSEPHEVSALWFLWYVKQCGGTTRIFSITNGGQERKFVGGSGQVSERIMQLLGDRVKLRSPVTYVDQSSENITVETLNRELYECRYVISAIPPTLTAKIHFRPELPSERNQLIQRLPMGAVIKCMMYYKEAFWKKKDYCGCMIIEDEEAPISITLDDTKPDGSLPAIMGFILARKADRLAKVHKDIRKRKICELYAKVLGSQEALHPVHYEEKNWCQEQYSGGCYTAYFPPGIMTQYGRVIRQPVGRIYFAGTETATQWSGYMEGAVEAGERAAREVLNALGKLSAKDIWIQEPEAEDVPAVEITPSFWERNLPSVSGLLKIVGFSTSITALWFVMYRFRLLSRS

Bos taurus [3] = organism: Bos taurus; assay: Selectivity index, ratio of Ki for MAOB to Ki for MAOA in bovine brain mitochondria
How it was run: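 SI computed as Ki(MAO-B)/Ki(MAO-A). Both Ki values are from the fluorimetric kynuramine assay on bovine brain mitochondria, with isoforms isolated by L-deprenyl or clorgyline preincubation. Ki from Dixon plots; means of at least three experiments.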

Bos taurus [4] = organism: Bos taurus; assay: Selectivity index, ratio of Ki for MAOA to Ki for MAOB in bovine brain mitochondria

| Compound | Ki [1] [nM] | Ki [2] [nM] | Ratio Ki (Bos taurus [3]) | Ratio Ki (Bos taurus [4]) |
| --- | --- | --- | --- | --- |
| NC(=S)N1N=C(c2ccc(F)cc2)CC1c1ccco1 (stereo unspecified) | 370 | 8 | 46.2 | 0.021 |
| Cc1ccc(C2=NN(C(N)=S)C(c3ccc(Cl)cc3)C2)cc1 (stereo unspecified) | 1.5 | 31 | 0.05 | 20.7 |
| NC(=S)N1N=C(c2cccs2)CC1c1ccc(Cl)cc1 (stereo unspecified) | 6 | 41 | 0.14 | 6.8 |
| Cc1ccc(C2CC(c3cccs3)=NN2C(N)=S)cc1 (stereo unspecified) | 10 | 50 | 0.2 | 5 |
| NC(=S)N1N=C(c2cccs2)CC1c1ccco1 (stereo unspecified) | 20 | 50 | 0.4 | 2.5 |
| Cc1ccc(C2=NN(C(N)=S)[C@H](c3ccc(Cl)cc3)C2)cc1 | 1 | 50 | 0.02 | 50 |
| Cc1ccc(C2CC(c3ccc(F)cc3)=NN2C(N)=S)cc1 (stereo unspecified) | 50 | 7 | 7.1 | 0.14 |
| NC(=S)N1N=C(c2ccc(F)cc2)CC1c1ccc(Cl)cc1 (stereo unspecified) | 1000 | 6 | 166 | 0.006 |
| NC(=S)N1N=C(c2ccc(F)cc2)C[C@H]1c1ccc(Cl)cc1 | 2400 | 5 | 480 | 0.002 |
| Cc1ccc(C2=NN(C(N)=S)C(c3ccc(C)cc3)C2)cc1 (stereo unspecified) | 10 | 6 | 1.6 | 0.6 |
| NC(=S)N1N=C(c2ccc(F)cc2)C[C@@H]1c1ccc(Cl)cc1 | 1400 | 12 | 116 | 0.008 |
| NC(=S)N1N=C(c2cccs2)CC1c1cccs1 (stereo unspecified) | 50 | 27 | 1.85 | 0.54 |
| Cc1ccc(C2=NN(C(N)=S)C(c3ccco3)C2)cc1 (stereo unspecified) | 170 | 4 | 42.5 | 0.02 |
| Cc1ccc(C2=NN(C(N)=S)[C@@H](c3ccc(Cl)cc3)C2)cc1 | 2.7 | 13 | 0.2 | 4.8 |
